TbHK1 inh: blocks Trypanosoma brucei hexokinase 1 activity; 220,000 tested, 0.11% active; inhibition, % at 10 µM; recombinant TbHK1, G6PDH-coupled NADH A340;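 active = inhibition of 50% or more in the single-dose primary screen; inactive = inhibition below 50%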
Runt-CBFb FRET: Runt domain-CBFb interaction inhibition; Q01196+Q13951; Cerulean-Runt/Venus-CBFb FRET ratio 530/480, 1 h; inhibition, % at 20 µM; 220,000 tested, 0.46% active; AID 1496;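 active = inhibition over about 50% at 20 µM in the single-dose screen, limit read from the data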;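 note: 0% = DMSO wells and 100% = excess unlabeled CBFb competitor control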
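System: Cerulean-labeled Runt domain protein | Quantity: 100 nM of each labeled protein | Schedule: 1 h compound exposure, room temperature | Detection: Fluorescence energy transfer, 422 nm excitation, 530/480 nm emission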
Hck-Nef inh: blocks Nef-activated human Hck kinase. P08631. Recombinant Hck-YEEI plus Nef, Z-Lyte FRET kinase assay. inhibition, % at 20 µM. 220,000 tested, 0.68% active;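 active = Hck-Nef kinase inhibition above about 50%, limit read from the data; inactive = inhibition below that limit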;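 note: 0% = DMSO with Hck plus Nef and 100% = Hck alone without Nef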
Target sequence (P08631 whole entry, looked up): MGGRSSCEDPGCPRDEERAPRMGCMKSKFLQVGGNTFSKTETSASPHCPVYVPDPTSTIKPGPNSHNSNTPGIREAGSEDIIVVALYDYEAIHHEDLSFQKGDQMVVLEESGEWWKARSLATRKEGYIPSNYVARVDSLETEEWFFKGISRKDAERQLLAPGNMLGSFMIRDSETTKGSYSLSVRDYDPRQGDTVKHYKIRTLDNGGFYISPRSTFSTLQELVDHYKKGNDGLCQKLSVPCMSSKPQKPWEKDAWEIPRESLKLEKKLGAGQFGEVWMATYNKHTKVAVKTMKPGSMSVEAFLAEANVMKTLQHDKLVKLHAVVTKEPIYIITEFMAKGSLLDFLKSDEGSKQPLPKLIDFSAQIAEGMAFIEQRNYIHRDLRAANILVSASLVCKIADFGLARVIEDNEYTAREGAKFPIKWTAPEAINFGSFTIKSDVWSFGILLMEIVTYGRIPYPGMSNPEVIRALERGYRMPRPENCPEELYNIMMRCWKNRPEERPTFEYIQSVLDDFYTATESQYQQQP
14-3-3 Bad inh: disrupts binding of bovine 14-3-3 zeta to phospho-Bad peptide | P63103 | TR-FRET 14-3-3zeta/Dy647-pBad peptide displacement, 1 h | inhibition, % at 21.7 µM | 220,000 tested, 0.71% active | AID 781;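 active = inhibition above about 70%, limit read from the data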;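 note: 0% = full 14-3-3 plus peptide FRET controls and 100% = background without 14-3-3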
Target sequence (P63103 whole entry, looked up): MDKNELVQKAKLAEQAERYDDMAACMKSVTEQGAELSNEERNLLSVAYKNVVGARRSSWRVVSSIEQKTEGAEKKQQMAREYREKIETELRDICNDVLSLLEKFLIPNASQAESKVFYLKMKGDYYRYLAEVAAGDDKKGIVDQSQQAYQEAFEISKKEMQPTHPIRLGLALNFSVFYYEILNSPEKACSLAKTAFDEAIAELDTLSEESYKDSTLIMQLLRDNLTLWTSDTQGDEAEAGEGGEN
Runt-SMMHC FRET: inhibitors of human RUNX1 Runt domain binding to CBFb-SMMHC | Q01196+Q13951 | Cerulean-Runt/Venus-CBFb-SMMHC FRET ratio 530/480, 1 h | inhibition, % at 20 µM | 220,000 tested, 0.74% active;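 active = mean inhibition across duplicate retests at 20 µM reaching about 50%, limit read from the data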;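 note: 0% = DMSO wells and 100% = wells with excess untagged CBFb-SMMHC; inhibitors lower the FRET ratio by blocking Runt binding to CBFb-SMMHC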
RanGTP-Imp inh: disruptors of Ran-importin-beta complex formation – biochemical, FRET, CFP-Ran, YFP-importin-beta, homogeneous, primary screen; AID 2216; 300,000 tested, 1.1% active; inhibition, % (no concentration beside the values); cell-free CFP-Ran/YFP-importin-beta FRET ratio;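 active = more than half of the replicate wells show a fall in the fluorescence ratio signal beyond about 16%, limit read from the data, passing the limit was not always enough; inconclusive = exactly half of the replicate wells pass the set limit; inactive = fewer than half of replicates pass the limit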;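 note: 0% = DMSO wells and 100% = Ran loaded with GDP instead of GTP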
* = called active by the depositor; u = inconclusive; x = not tested or not shown; [ ] = remark or other dose. Most compounds without a hit are left out; they make up all but 2.2% or so of the library.

SMILES | TbHK1 inh | Runt-CBFb FRET | Hck-Nef inh | 14-3-3 Bad inh | Runt-SMMHC FRET | RanGTP-Imp inh
NS(=O)(=O)Cc1noc2ccccc12 | x | x | x | x | x | -0.1
CCCCn1nc(NC(=O)CCC)c2cc3cc(OC)ccc3nc21 | x | x | x | x | x | 71.2*
COC(=O)c1ccc2c(=O)n(-c3ccccc3F)c(=S)[nH]c2c1 | -0.9 | 2.4 | 24.7 | -8.1 | 6.9 | 5.6
COC(=O)Cc1cc(=O)oc2cc(O)ccc12 | -22.1 | 80.1* | 102.3* | 10.3 | 92.2* | 69.2*
CCCCCC1CC(=O)C=C(C)C1C(=O)OC (stereo not given) | -3.3 | -0.3 | 9.5 | -3.0 | -6.7 | 4.6
Cc1cc(N)c2ccccc2n1 | -5.1 | 0.2 | 16.1 | -5.5 | -1.5 | 0.5
COc1ccc(-c2nc3ccc(C(=O)NCC(OC)OC)cc3nc2-c2ccc(OC)cc2)cc1 | -5.7 | 4.1 | 7.9 | 5.3 | 2.8 | 15.5*
COc1cc2c3nnc(-c4ccccc4)c-3cn(Cc3ccc(F)cc3)c2cc1OC | -4.1 | 12.7 | 7.1 | -2.4 | 40.5 | 34.8*
Cc1c(Oc2ccc(C(F)(F)F)cc2[N+](=O)[O-])ccc2c3c(c(=O)oc12)CCC3 | -8.9 | 19.2 | 5.5 | -0.5 | 44.2 | 1.6
Cc1ccccc1-n1c(O)c(/C=C/C=Nc2ccccc2)c(=O)[nH]c1=O | -42.4 | 28.7 | 2.8 | -2.6 | 76.2* | 20.2*
O=C(CN1CCC(N2CCCCC2)CC1)N1CCCc2ccccc21 | -7.5 | -8.5 | -0.2 | 86.9* | -2.2 | 7.8
CCOC(=O)N1CCN(c2nc(-c3ccccc3)c3ccccc3n2)CC1 | x | x | x | x | x | 17.8*
Nc1nc(N)c2nc(-c3ccccc3)c(N)nc2n1 | -0.3 | 26.4 | 27.5 | -7.6 | 55.9* | -1.5
N#Cc1c(N)sc(=S)c2c1CCN(Cc1ccccc1)C2 | x | 25.4 | x | 19.7 | 31.2 | x
O=C1CCN2C=Nc3cccc4ccc1c2c34 | 35.1 | -65.5 | -5.6 | -4.4 | 79.3 | 69.3*
CCC(=O)Nc1cccc(C2=NOC3(C2)C[C@@H](C(N)=O)N(C(=O)CC(c2ccccc2)c2ccccc2)C3)c1 (stereo not given in full) | -4.1 | 2.1 | 27.4 | -1.2 | -4.3 | -3.5
O=C(Nc1nc2c(Br)cccc2s1)C1CC1 | x | x | x | x | x | 0.0
COc1ccc(C(=O)NCCNc2nc3c(C)cccc3cc2C#N)cc1OC | x | x | x | x | x | 39.5*
O=c1[nH]c(NCCO)c(N=Cc2ccccc2)c(=O)[nH]1 | x | x | x | x | x | 163.9*
CCc1cc2c(N=Nc3c(O)[nH]c4ccccc34)ncnc2s1 | -7.3 | -1.9 | 1.9 | 3.9 | -68.0 | -1.4
CC(C)NC(=O)NC(=O)COC(=O)c1ccccc1F | -0.2 | -0.2 | -0.5 | -16.3 | 0.0 | u
Cc1c(Cl)sn(-c2ccc(Cl)cc2)c1=O | 34.5 | 28.6 | -106.8 | -35.2 | 53.2* | x
CCCN1CCc2c(sc(NC(=O)CCS(=O)(=O)c3ccccc3)c2C(N)=O)C1 | x | x | x | x | x | 152.6*
COc1ccc(N=Cc2cc3c(cc2O)OC(N)=C(C#N)C3c2ccccc2)cc1 (stereo not given) | -10.5 | 48.9 | 1.5 | -30.0 | 87.6* | 9.5
Cc1cccc(C)c1NC(=S)N(CCN(C)C)Cc1cccs1 | 1.0 | 0.2 | 23.1 | -14.2 | 1.6 | -1.3
SMILES | TbHK1 inh | Runt-CBFb FRET | Hck-Nef inh | 14-3-3 Bad inh | Runt-SMMHC FRET | RanGTP-Imp inh
COc1ccc(NC(=O)c2cccc([N+](=O)[O-])c2)cc1 | 2.3 | -1.7 | 18.7 | 4.8 | 1.3 | -0.1
O=C(O)c1cccc(-c2ccc(/C=N/Nc3ccc([N+](=O)[O-])cc3)o2)c1 | -31.3 | -59.4 | 11.2 | -4.8 | -144.2 | -94.2
O=C(Nc1cc(C(F)(F)F)ccc1N1CCOCC1)c1ccccc1F | -2.1 | -1.0 | 0.6 | 72.8* | -3.1 | 1.2
COCCn1c(=N)c(C(=O)NCCc2ccc(OC)cc2)cc2c(=O)n3cccc(C)c3nc21 | -5.4 | 108.5* | 12.7 | x | 113.7* | 77.6*
Cc1nc2c([nH]1)C1(CCN(Cc3ccccc3)CC1)C(C#N)=C(N)O2 | 1.1 | 17.1 | 0.8 | -12.5 | 90.4* | x
COCC1CCN(Cc2c(C(=O)N3CCN(C4CCCCC4)CC3)nc3ccccn23)C1 (stereo not given) | x | x | x | x | x | 111.4*
CCOc1ccc2[nH]c3ncccc3c(=O)c2c1 | x | x | x | x | x | 34.3*
O=C(NC(=S)Nc1ccc2oc(-c3ccncc3)nc2c1)c1ccccc1F | -27.2 | 2.9 | 14.8 | 73.3* | -8.0 | -4.4
Cc1[nH]nc2c1C(c1ccc(O)cc1)C1=C(CC(C)(C)CC1=O)N2 (stereo not given) | -30.6 | 0.3 | 29.8 | -17.5 | -1.2 | -0.9
Cn1c(=O)c2sccc2n2c(CCCC(=O)Nc3ccc(F)cc3F)nnc12 | x | x | x | x | x | -1.9
COCCNC(=S)NC12CC3CC(CC(C3)C1)C2 | -1.2 | -0.3 | 2.3 | -9.3 | 3.4 | 0.7
CN(c1ccc(C(=O)N/N=C/c2cccc([N+](=O)[O-])c2)cc1)S(=O)(=O)c1ccccc1 | x | x | x | x | x | 27.7*
CN1C(=O)CSC1=Nc1cccc(Cl)c1 | x | x | x | x | x | -0.6
COc1ccc(CN2CCN(C(=O)CC(C)C)CC2)c(OC)c1OC | 5.9 | -0.5 | -0.4 | 73.0* | -2.3 | 1.7
C#CCn1c(=NC(=O)c2ccc(S(=O)(=O)N3CCc4ccccc4C3)cc2)sc2cc(S(N)(=O)=O)ccc21 | -32.1 | -4.2 | 27.2 | 59.1 | -6.1 | 9.9
CCc1cc2c(=O)c(-c3nc4ccccc4n3C)coc2c(CN2CCCC(C)C2)c1O (stereo not given) | x | x | x | x | x | 7.1
Cc1cccc(S(=O)(=O)C(C#N)c2nc3ccccc3nc2N2CC(C)OC(C)C2)c1 (stereo not given) | 0.2 | -14.8 | 2.9 | 72.7* | 26.6 | u
COc1ccc(-n2c3nc4ccccc4nc3c3c(=N)oc(C)nc32)cc1 | -11.0 | 65.5* | 27.9 | -4.6 | 128.7* | 6.8
OCCCc1nc2n(n1)C(c1ccccc1Cl)C=C(c1cccs1)N2 (stereo not given) | -11.8 | 19.3 | -2.6 | -5.1 | 77.6* | 34.0*
COc1cc2ncnc(NCc3ccccc3Cl)c2cc1OC | -1.0 | -3.4 | 73.6* | 1.4 | -1.3 | 12.1
CCn1cc(S(=O)(=O)NCc2ccc(OC)cc2)cn1 | x | x | x | x | x | -4.0
O=C(NCCO)C1CCN(C(=O)c2ccc(-c3ccccc3)cc2)CC1 | -3.1 | 2.7 | 17.2 | -3.3 | -3.2 | -0.4
CCCCC[C@H](O)/C=C/[C@@H]1[C@@H](C/C=C\CCCC(=O)OC)[C@@H](O)C[C@H]1O | -9.1 | -37.8 | -5.0 | 90.9* | -85.6 | -0.4
CC(C)Cn1c(S(=O)(=O)O)nc2ccccc21 | -4.0 | 6.0 | 3.1 | 3.5 | -1.9 | 1.6
CCc1cc2c(NCC(=O)O)ncnc2s1 | 5.6 | 1.1 | 0.6 | -1.2 | -3.9 | 0.0
Cc1ccc(C(=O)Nc2nc3nc(-c4ccccc4)cc(=O)n3[nH]2)cc1 | -5.9 | -0.7 | -3.4 | 7.3 | 0.4 | -4.2
CC(/C=C1\N=C(SCc2ccccc2)SC1=O)=C\c1ccccc1 | 10.0 | 0.8 | 2.7 | 1.8 | -8.5 | -1.6
Cc1ccc(SCCNS(=O)(=O)c2ccc3c(c2)OCCO3)cc1 | -6.4 | -4.4 | 0.7 | 14.4 | -3.3 | 3.5
